Assay results taken from ChEMBL document CHEMBL1255482, “Novel mechanism of glycopeptide resistance in the A40926 producer Nonomuraea sp. ATCC 39727” (2010).
≈ marks a conversion by molar mass, not a printed value. Calls of active or inactive are those of the source. The rule behind the calls is not given here.

What was measured:
Assay type in all cases: functional
Nonomuraea [1] = assay: Microbicidal activity against Nonomuraea sp. ATCC 39727 at 5000 ug/ml after 24 hrs
Method in brief: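 MBC: sonicated mycelium was grown in SM flasks for three generations, then given increasing antibiotic concentrations for a further 24 h. It was washed with physiological saline, diluted and plated on antibiotic-free SM agar for about 15 days at 28°C to give the surviving fraction. Under 0.1% survival counted as bactericidal; mean of three experiments.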

Streptomyces coelicolor = assay: Antimicrobial activity against Streptomyces coelicolor
Nonomuraea [2] = assay: Antimicrobial activity against Nonomuraea sp. ATCC 39727 selected after 12 ug/ml of compound exposure
Method in brief: (§1)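 Exponential-phase mycelium (about 48 h, 28°C, shaken, in SM) was exposed to the inducing glycopeptide for 24 h. It was then harvested, suspended in 0.9% NaCl and sonicated. Up to 10⁷ CFU were spread on SM agar with a glycopeptide concentration series and incubated 15 days at 28°C. MIC was taken from the population analysis profile as the concentration inhibiting 99.99% of colonies. Values are the mean of three independent experiments.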

Nonomuraea [3] = assay: Antimicrobial activity against Nonomuraea sp. ATCC 39727 selected after 0.5 ug/ml of A40926 exposure; method in brief: as §1
Streptomyces venezuelae = assay: Antimicrobial activity against Streptomyces venezuelae ATCC 10595 harboring vanY gene
Method in brief: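 Population analysis profile: 10⁷ spores of each strain were plated on MYM agar containing graded antibiotic levels and incubated 3 days. Surviving colonies were counted, and MIC was taken as the concentration inhibiting growth of 99.99% of the population.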

[4] = system: Actinoplanes teichomyceticus; assay: Antimicrobial activity against Actinoplanes teichomyceticus
Nonomuraea [5] = assay: Antimicrobial activity against Nonomuraea sp. ATCC 39727 selected after 0.25 ug/ml of teicoplanin exposure; method in brief: as §1
Nonomuraea [6] = assay: Antimicrobial activity against vanY-deficient Nonomuraea sp. ATCC 39727
Method in brief: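 The ΔvanY mutant replaces the vanY coding sequence with the aac(3)IV cassette. Its sonicated exponential-phase mycelium (SM, 28°C, about 48 h) was plated, up to 10⁷ CFU, on SM agar carrying graded glycopeptide concentrations and incubated 15 days at 28°C. MIC is the concentration inhibiting 99.99% of the population, read from the population analysis profile.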

Nonomuraea [7] = assay: Antimicrobial activity against Nonomuraea sp. ATCC 39727
Method in brief: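 MIC taken from population analysis profiles. Sonicated mycelium from exponential-phase SM cultures (about 48 h, 28°C, shaken) was suspended in 0.9% NaCl. Up to 10⁷ CFU were spread per SM agar plate containing a range of glycopeptide concentrations and incubated 15 days at 28°C. Colonies were counted for the surviving fraction. MIC is the concentration inhibiting 99.99% of the population; mean of three independent experiments.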

Structure (SMILES)	Activity (Nonomuraea [1])	MIC (Streptomyces coelicolor) [µg/mL]	MIC (Nonomuraea [2]) [µg/mL]	MIC (Nonomuraea [3]) [µg/mL]	Activity (Streptomyces venezuelae)	MIC [4] [µg/mL]	MIC (Nonomuraea [5]) [µg/mL]	MIC (Nonomuraea [6]) [µg/mL]	MIC (Nonomuraea [7]) [µg/mL]
NC[C@H]1O[C@H](O[C@H]2[C@H](O)[C@@H](O[C@H]3O[C@H](CO)[C@@H](O)[C@H](N)[C@H]3O)[C@H](N)C[C@@H]2N)[C@H](O)[C@@H](O)[C@@H]1O	Active								
CN[C@H](CC(C)C)C(=O)N[C@H]1C(=O)N[C@@H](CC(N)=O)C(=O)N[C@H]2C(=O)N[C@H]3C(=O)N[C@H](C(=O)N[C@H](C(=O)O)c4cc(O)cc(O)c4-c4cc3ccc4O)[C@H](O)c3ccc(c(Cl)c3)Oc3cc2cc(c3O[C@@H]2O[C@H](CO)[C@@H](O)[C@H](O)[C@H]2O[C@H]2C[C@](C)(N)[C@H](O)[C@H](C)O2)Oc2ccc(cc2Cl)[C@H]1O [VANCOMYCIN]	inactive	100 (≈ 69 µM)	20 (≈ 13.8 µM)	35 (≈ 24.2 µM)	inactive	90 (≈ 62.1 µM)	27	4 (≈ 2.76 µM)	19.5 (≈ 13.5 µM)
